Reference: ChEMBL document CHEMBL4382285, “Discovery of Novel Retigabine Derivatives as Potent KCNQ4 and KCNQ5 Channel Agonists with Improved Specificity” (ACS Med Chem Lett, 2019)
Calls of active or inactive are those of the source. The rule behind the calls is not given here.

What was measured:
Type in all cases: cell-based
[1] = target: T1, Potassium voltage-gated channel subfamily KQT member 1 (Homo sapiens, UniProt P51787); assay: Activity at human KCNQ1 expressed in CHOK1 cells assessed as ratio of amplitude of outward current in presence of test compound to amplitude of outward current in absence of test compound at 10 uM at -10 mV by whole cell patch clamp assay
T1 sequence (P51787 whole entry): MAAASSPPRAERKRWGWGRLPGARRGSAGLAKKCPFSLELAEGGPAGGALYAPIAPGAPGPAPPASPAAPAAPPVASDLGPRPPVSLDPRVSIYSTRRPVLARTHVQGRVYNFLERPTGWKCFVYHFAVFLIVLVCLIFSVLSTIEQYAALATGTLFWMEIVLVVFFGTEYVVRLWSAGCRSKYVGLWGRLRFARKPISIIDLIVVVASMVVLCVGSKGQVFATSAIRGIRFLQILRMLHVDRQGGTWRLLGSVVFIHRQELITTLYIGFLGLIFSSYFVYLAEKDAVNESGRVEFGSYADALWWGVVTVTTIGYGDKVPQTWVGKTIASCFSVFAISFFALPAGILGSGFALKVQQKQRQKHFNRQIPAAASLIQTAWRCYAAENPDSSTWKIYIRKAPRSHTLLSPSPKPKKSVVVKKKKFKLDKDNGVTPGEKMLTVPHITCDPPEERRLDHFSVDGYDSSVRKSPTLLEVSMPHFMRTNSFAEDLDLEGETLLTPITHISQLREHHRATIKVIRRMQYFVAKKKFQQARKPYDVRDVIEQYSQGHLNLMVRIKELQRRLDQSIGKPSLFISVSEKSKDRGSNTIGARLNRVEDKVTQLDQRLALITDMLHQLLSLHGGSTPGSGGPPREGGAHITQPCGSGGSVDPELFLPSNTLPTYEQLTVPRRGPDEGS
Summary of the method: (§1)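 CHO-K1 cells individually transfected with a single KCNQ subtype; whole-cell voltage clamp. Held at −80 mV, stepped from −90 to +60 mV in 10 mV increments (1500 ms), then to −120 mV for 500 ms. Outward current at −10 or +60 mV measured before (I0) and after (I) 10 μM compound; I/I0 >1 counts as activation. More than four cells per compound.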

[2] = target: T2, Potassium voltage-gated channel subfamily KQT member 4 (Homo sapiens, UniProt P56696); assay: (§2) Activation of human homomeric KCNQ4 expressed in CHOK1 cells at -10 mV by whole cell patch clamp assay
T2 sequence (P56696 whole entry): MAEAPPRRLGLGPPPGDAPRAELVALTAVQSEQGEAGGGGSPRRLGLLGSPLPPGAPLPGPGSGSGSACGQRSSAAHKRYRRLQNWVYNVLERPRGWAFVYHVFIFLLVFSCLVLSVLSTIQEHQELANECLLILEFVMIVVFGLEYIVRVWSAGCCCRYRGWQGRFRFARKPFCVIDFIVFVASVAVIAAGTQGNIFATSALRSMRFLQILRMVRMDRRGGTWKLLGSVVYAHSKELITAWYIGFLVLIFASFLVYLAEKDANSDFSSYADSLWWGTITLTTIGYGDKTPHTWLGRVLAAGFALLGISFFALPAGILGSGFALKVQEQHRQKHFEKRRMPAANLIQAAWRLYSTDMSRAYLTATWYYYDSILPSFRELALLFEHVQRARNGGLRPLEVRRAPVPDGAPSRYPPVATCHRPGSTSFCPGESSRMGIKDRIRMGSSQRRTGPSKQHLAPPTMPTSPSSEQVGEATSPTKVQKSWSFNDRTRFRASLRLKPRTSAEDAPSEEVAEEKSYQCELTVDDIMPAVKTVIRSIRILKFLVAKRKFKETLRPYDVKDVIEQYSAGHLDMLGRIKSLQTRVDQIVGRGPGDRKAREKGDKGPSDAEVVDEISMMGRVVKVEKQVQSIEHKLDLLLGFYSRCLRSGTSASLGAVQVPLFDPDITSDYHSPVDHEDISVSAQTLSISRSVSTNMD
Summary of the method: (§3)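 Whole-cell voltage clamp of CHO-K1 cells expressing homomeric KCNQ4. Holding potential −80 mV with depolarizing steps; current read at −10 mV before and after compound at several concentrations. EC50 derived from the concentration–response relationship, with the Hill coefficient reported.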

[3] = target: T3, Potassium voltage-gated channel subfamily KQT member 4 (Homo sapiens) (UniProt P56696); assay: as §2; summary of the method: as §3
T3 sequence (whole entry): T2 sequence (P56696 whole entry)

[4] = target: T4, Potassium voltage-gated channel subfamily KQT member 3 (Rattus norvegicus) (UniProt O88944); assay: Activity at rat KCNQ3 expressed in CHOK1 cells assessed as ratio of amplitude of outward current in presence of test compound to amplitude of outward current in absence of test compound at 10 uM at -10 mV by whole cell patch clamp assay; summary of the method: as §1
T4 sequence (whole entry): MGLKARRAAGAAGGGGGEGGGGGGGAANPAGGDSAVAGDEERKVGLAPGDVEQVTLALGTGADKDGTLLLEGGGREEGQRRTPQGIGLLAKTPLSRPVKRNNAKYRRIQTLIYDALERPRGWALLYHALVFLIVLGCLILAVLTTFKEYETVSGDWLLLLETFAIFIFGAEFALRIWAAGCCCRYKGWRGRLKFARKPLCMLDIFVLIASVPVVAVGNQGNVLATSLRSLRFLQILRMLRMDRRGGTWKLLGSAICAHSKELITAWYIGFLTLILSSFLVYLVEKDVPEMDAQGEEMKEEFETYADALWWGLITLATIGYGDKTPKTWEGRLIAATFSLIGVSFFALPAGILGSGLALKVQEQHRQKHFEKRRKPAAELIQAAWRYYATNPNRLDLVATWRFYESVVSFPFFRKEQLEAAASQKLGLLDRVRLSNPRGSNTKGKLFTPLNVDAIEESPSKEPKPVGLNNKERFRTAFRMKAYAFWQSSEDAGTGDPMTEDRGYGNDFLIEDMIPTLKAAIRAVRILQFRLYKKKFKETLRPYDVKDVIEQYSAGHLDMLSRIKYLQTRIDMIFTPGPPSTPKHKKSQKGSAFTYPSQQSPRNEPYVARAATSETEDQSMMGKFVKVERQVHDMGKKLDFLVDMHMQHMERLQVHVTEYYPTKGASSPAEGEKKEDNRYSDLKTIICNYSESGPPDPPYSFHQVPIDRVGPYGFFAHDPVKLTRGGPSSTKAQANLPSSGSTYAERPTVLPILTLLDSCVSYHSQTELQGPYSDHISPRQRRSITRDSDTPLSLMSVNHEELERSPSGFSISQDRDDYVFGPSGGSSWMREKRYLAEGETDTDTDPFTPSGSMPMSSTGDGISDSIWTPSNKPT

[5] = target: T3, Potassium voltage-gated channel subfamily KQT member 4 (Homo sapiens); assay: Effect on voltage-dependent activation of human KCNQ4 expressed in CHOK1 cells assessed as negative shift in current activation curve at 10 uM by whole cell patch clamp assay
[6] = target: T3, Potassium voltage-gated channel subfamily KQT member 4 (Homo sapiens); assay: Activity at human KCNQ4 expressed in CHOK1 cells assessed as ratio of amplitude of outward current in presence of test compound to amplitude of outward current in absence of test compound at 10 uM at -10 mV by whole cell patch clamp assay
Summary of the method: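 CHO-K1 cells expressing the channel, whole-cell voltage clamp, compound at 10 μM. Read-out is the outward current ratio I/I0 with and without compound, taken at −10 mV. I/I0 > 1 counts as activation and < 1 as inhibition. More than four cells per compound.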

C#CCN(Cc1ccc(F)cc1)c1ccc(NC(=O)OCC)c(NC(=O)OCC)c1
Ratio [1]: 1
EC50 [2]: 890 nM
Activity [3]: Dose-dependent effect
Ratio [4]: 1.6
Activity [5]: inactive
Ratio [6]: 5.68
